M4 antag = antagonists of human muscarinic M4 receptor (CHRM4); P08173; 360,000 compounds, 0.73% hits; CHO-hM4 cells, ACh EC80, Fluo-8 calcium fluorescence; AID 624125; inhibition, % at 3 µM;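 active means inhibition above its plate's cutoff, the mean inhibition of sample wells plus 3 SD, cut at about 27% in these data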;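 further: 0% = acetylcholine EC80 with DMSO and 100% = DMSO without agonist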
Target sequence (P08173 whole entry, looked up): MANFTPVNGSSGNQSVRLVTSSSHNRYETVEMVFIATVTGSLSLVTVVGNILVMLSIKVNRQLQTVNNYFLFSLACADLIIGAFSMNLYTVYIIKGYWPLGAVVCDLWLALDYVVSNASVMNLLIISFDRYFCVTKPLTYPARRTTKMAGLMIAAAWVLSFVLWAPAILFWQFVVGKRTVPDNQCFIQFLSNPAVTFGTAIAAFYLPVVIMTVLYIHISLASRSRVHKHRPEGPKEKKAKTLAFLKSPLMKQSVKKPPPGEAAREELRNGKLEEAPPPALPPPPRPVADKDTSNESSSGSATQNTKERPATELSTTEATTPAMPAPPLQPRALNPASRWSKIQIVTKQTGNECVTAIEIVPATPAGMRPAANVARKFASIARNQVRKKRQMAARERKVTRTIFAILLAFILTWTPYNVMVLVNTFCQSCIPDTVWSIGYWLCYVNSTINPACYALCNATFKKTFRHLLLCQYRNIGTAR
M5 antag = CHRM5 antagonism in calcium assay; AID 624040; P08912; CHO-hM5 cells, Fluo-8 calcium fluorescence, ACh EC80; 360,000 compounds, 0.59% hits; inhibition, % at 3 µM;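 active means inhibition above a per-plate cutoff, the mean of that plate's test compounds plus 3 SD, cut at about 27% in these data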;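 further: 0% = acetylcholine EC80 with DMSO and 100% = DMSO without agonist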
CHRM4 agonist = agonists of human muscarinic M4 receptor (CHRM4); P08173; CHO-K1 hM4/Gqi5, Fluo-8 calcium fluorescence; vehicle 0%, full acetylcholine response 100%; activation, % at 3 µM; 360,000 compounds, 0.14% hits; AID 624127;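 active means activation above the run mean over all test wells plus 3 SD, cut at about 32% in these data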;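 further: peak over basal fluorescence ratio per well then scaled between controls; 0% = DMSO wells and 100% = acetylcholine at EC100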
M5 PAM = CHRM5 positive allosteric modulation; P08912; CHO-K1 hM5, Fluo-8 calcium, ACh EC20 PAM; 0% = ACh EC20, 100% = ACh EC100; activation, % at 3 µM; 360,000 compounds, 0.3% hits;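 active means activation above the run cutoff, the mean activation of all test compounds plus 3 SD, cut at about 18% in these data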
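Assay system: CHO-K1 hM5 cells. Also added: acetylcholine at EC20 concentration, added after compound. Dosing: 3 µM, single dose. Times: compound preincubation 140 s before EC20 acetylcholine addition. Signal: Fluo-8 calcium fluorescence. Measure: % activation relative to EC20 and EC100 ACh responses. Repeats: singlicate, one well per test compound.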
M4 PAM = potentiates acetylcholine response at human M4 receptor | CHO-K1 hM4/Gqi5, Fluo-8 calcium fluorescence, ACh EC20; 0% = ACh EC20, 100% = maximal ACh | AID 624126 | P08173 | activation, % at 3 µM | 360,000 compounds, 0.4% hits;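 active means activation above its plate's cutoff, the mean activation of sample wells plus 3 SD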
CHRM5 agonist = CHRM5 agonism in calcium assay; P08912; CHO-K1 hM5 cells, Fluo-8 calcium fluorescence; 0% DMSO wells, 100% maximal acetylcholine response; activation, % at 3 µM; 360,000 compounds, 0.19% hits; AID 624037;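 active means activation above the run's mean over test compounds plus 3 SD, cut at about 23% in these data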;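 further: signal is peak over basal fluorescence ratio across the kinetic read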
Starred values were filed as active, the others as inactive; ! = repeats disagree. Most compounds without a hit are left out; they make up all but 1.8% or so of the library.

SMILES	M4 antag	M5 antag	CHRM4 agonist	M5 PAM	M4 PAM	CHRM5 agonist
COC(=O)[C@@]12C[C@@H](CC(=O)NCC3CCCCC3)C(=O)N(Cc3ccc4c(c3)OCO4)C1=CCC(C)(C)C2	9.9	9.0	2.8	0.2	-2.2	-1.6
Cc1ccc2c(c1)cc1c(=O)n(CC(=O)N(C)c3ccccc3)nc(C)n12	3.0	-12.2	1.5	5.5	15.7*	1.0
O=C(NC(NNc1ccc([N+](=O)[O-])cc1)(C(F)(F)F)C(F)(F)F)c1ccccc1Cl	5.8	9.6	4.0	-12.4	-10.7	0.4
Nc1[nH]c(C(=O)c2ccccc2)c(-c2c(F)cccc2F)c1C(=O)c1ccc(Cl)c(Cl)c1	-10.5	-5.2	-0.3	-5.5	5.7	0.5
CCC(C)n1c(NC(=O)c2ccccc2)c(C#N)c2nc3ccccc3nc21 (configuration not stated)	-5.5	-5.3	2.2	18.5*	5.6	17.2
O=C(C1=C(O)C(=O)N(CCN2CCOCC2)C1c1cccc(O)c1)c1cc2ccccc2o1 (configuration not stated)	-3.0	3.1	1.9	-0.7	18.9*	-3.0
CCN1CCN(c2ccc(S(=O)(=O)N3CCOCC3)cc2NC(=O)CCOc2ccccc2)CC1	-1.1	29.2*	2.3	-9.9	5.4	-5.0
O=C(COC(=O)c1cccs1)NCC1CCCO1 (configuration not stated)	9.1	-0.1	0.4	1.6	-2.0	-0.1
CCN1CCC2(CC1)N=C(c1ccc(F)cc1)C(=S)N2C(=O)c1ccc(C(C)(C)C)cc1	17.6	76.2*	1.9	-19.4	-9.6	-8.0
COc1cc(Cl)ccc1OCc1cc(C(=O)N2CCCC(OC)C2)no1 (configuration not stated)	5.6	28.7*	2.6	-9.4	-1.2	-5.6
CCN(CC)CCNC(=O)c1ccc(NC(=O)c2c(C)nn(-c3ccc(F)cc3)c2Cl)cc1	41.5*	48.7*	6.9	-16.3	-20.9	-5.4
CCN(CC#CCC1(O)c2ccccc2-c2ccccc21)C(C)C	34.8*	38.6*	1.3	-49.7	-14.0	-14.3
CC1CCN(c2ccc3c(c2)S(=O)(=O)c2cccc(C(=O)NC[C@@H]4CCCO4)c2C3=O)CC1	16.4	24.3	28.0	-30.1	-13.9	11.6
CCCCNc1c(-c2ccc(-c3ccc(OC)cc3)c(OC)c2)nc2ccccn12	36.1*	19.3	11.9	-29.5	-16.3	-5.3
O=C(O)c1cccc(-n2c(-c3cnccn3)n[nH]c2=S)c1	-6.0	-6.6	1.0	18.3*	3.7	2.9
CCOC(=O)C1=CCC(c2ccccc2C)N(S(=O)(=O)c2ccc(C)cc2)C1 (configuration not stated)	-5.0	-4.4	-2.5	-8.0	-7.6	-5.4
OCC1CCCN(c2nc(CN3CCCCC3)nc3scc(-c4ccccc4)c23)C1 (configuration not stated)	9.1	-0.6	1.9	-8.3	-16.9	-9.8
Cc1cc(NC(=O)CSc2nnc(COc3cccc(C)c3C)n2Cc2ccco2)no1	-6.6	-5.3	0.9	3.8	28.8*	1.7
Cc1c(C(=O)NC2CCS(=O)(=O)C2)oc2ccccc12 (configuration not stated)	0.8	27.1*	0.3	-3.7	-8.2	-3.1
CC1=C(C(=O)OCC2CCCO2)C(c2ccc(C)cc2)C2=C(CCCC2=O)N1 (configuration not stated)	-9.3	-4.1	1.5	19.7*	9.4	-7.0
CCCCNc1c(-c2ccc(OC)c(Sc3ccc(OC)cc3)c2)nc2cnccn12	16.4	18.6	13.3	-13.8	-2.7	-2.0
Cn1c(=O)[nH]c(=O)c2c1nc(Br)n2CCCO	5.2	-17.8	0.9	21.6*	19.4	2.4
CC1CCN(C(=O)Cn2cc(C#N)c3ccccc32)CC1	26.6*	3.8	1.8	14.5	-6.9	-1.1
CN1CCN(C(=O)C[C@H]2C[C@H]3c4cc(NC(=O)NC5CCCCC5)ccc4O[C@H]3[C@@H](CO)O2)CC1	-16.4	1.0	-0.2	-3.2	10.1	0.3
CC1(C)OC2CC3C4CCC5=CC(=O)C=CC5(C)C4(F)C(O)CC3(C)C2(C(=O)CO)O1 (configuration not stated)	-7.4	-1.0	0.2	2.7	1.8	1.7
SMILES	M4 antag	M5 antag	CHRM4 agonist	M5 PAM	M4 PAM	CHRM5 agonist
CN(CC1COc2ccccc2O1)C(=O)c1cc(COc2c(F)cccc2F)on1 (configuration not stated)	-8.1	5.7	5.7	-2.3	2.7	-3.9
CC(=O)c1cc2c(cc1NS(=O)(=O)c1cccc(C(=O)O)c1)OCO2	-5.3	-1.8	-0.1	0.7	-6.0	-0.6
COc1ccccc1NS(=O)(=O)c1cccc(C(=O)NCC(c2ccccc2OC)N2CCCC2)c1 (configuration not stated)	2.6	6.7	0.9	-24.5	-10.0	-10.7
CCOC(=O)C(=O)N(C)c1c(CC)nc2c(OCCC3CCCCC3)cccn12	-9.0	-8.6	-2.7	-2.1	3.0	-2.7
Cc1ccc(F)cc1NC(=O)CCc1c(C)[nH]c(=O)c(C#N)c1C	10.8	3.6	0.4	4.1	0.3	-1.7
COc1ccc(-c2nn(-c3ccccc3)cc2CNC[C@H]2O[C@@H](n3cnc4c(=O)[nH]c(N)nc43)[C@H](O)[C@@H]2O)cc1	-6.5	-0.3	0.4	10.1	14.6	0.8
CCOC(=O)c1ccccc1-n1c(C)cc(C2N=C(N)Nc3nc4ccccc4n32)c1C (configuration not stated)	59.6*	8.6	0.9	-22.4	-16.0	-6.6
CC1ON=C(c2cccc3ccccc23)N(C)C1=O (configuration not stated)	-3.8	-1.0	0.4	-2.6	2.5	0.3
COc1ccc(-c2nc3ccc(C)cn3c2Cc2ccsc2)cc1OC	-2.3	4.7	3.2	-0.2	-0.6	-2.3
CCCCCOc1ccc(Br)cc1/C(C)=N/NC1=NCCN1	9.7	9.2	1.9	-15.3	-11.1	-9.8
Cc1ccc(C(O)(CCN2CCCCC2)c2ccccc2)cc1 (configuration not stated)	92.7*	95.7*	2.0	-20.9	-16.7	-8.5
O=C1NC[C@H](Cc2ccccc2)N(CC2CCN(CCCCc3ccccc3)CC2)C1=O	13.6	10.3	0.6	-6.7	-7.7	1.9
CC(C)c1ccccc1OCCCCCN1CCOCC1	32.2*	6.0	1.4	-25.6	-13.1	-18.2
Cn1ccnc1C1CCCCN1Cc1nc(-c2ccc3c(c2)OCO3)no1 (configuration not stated)	26.6*	14.9	-0.6	-26.3	-25.1	-20.6
COc1ccc(C2CC3(CC(C)(C)NC(=S)N3)Oc3cc(O)cc(C)c32)cc1 (configuration not stated)	-5.6	9.5	2.0	-6.7	-2.5	-0.1
COc1ccccc1-c1noc2c1C(=O)N(Cc1cn(-c3ccccc3OC)nn1)CC2	4.2	6.2	8.2	-8.8	-5.5	1.2
CN1CCN(C(=O)CCN2C(=O)c3ccccc3C2=O)CC1	2.2	5.6	0.1	1.6	4.5	2.7
O=P(OC1CCCCC1)(OC1CCCCC1)C(Nc1ccccc1)c1cccnc1 (configuration not stated)	12.3	30.7*	19.5	-18.7	-9.0	-0.3

Screens deposited in PubChem by The Scripps Research Institute Molecular Screening Center.
